The text below walks through data of ChEMBL document CHEMBL1126655, “Synthesis and antiviral activity of novel isonucleoside analogs” (J Med Chem, 1993).

Bounds are passed on as bounds.

One data set relates to Human betaherpesvirus 5. Nature of the data set: Antiviral activity against Human cytomegalovirus (AD169 strain). The data set is classed as functional. The settings on record: read-out: ID50 (the source's name). Summed up:
(§1)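 WI-38 monolayers were infected, with virus adsorbed for 1–2 h. They were then overlaid with EMEM maintenance medium (1% carboxymethyl cellulose, 2.5% FBS) containing duplicate drug dilutions. Monolayers were stained after 4–6 days at 37 °C. ID50 was taken as the concentration giving 50% plaque reduction versus virus controls. Titrations were done in duplicate.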

A short description of data set [1]: Antiviral activity against Herpes simplex virus-1 (KOS strain). The data set is classed as functional. As to conditions: Human alphaherpesvirus 1; read-out: ID50 (the source's name). In short, it runs like this:
as §1

Data set [2] concerns Human alphaherpesvirus 1. In words: Antiviral activity against Herpes simplex virus-1 (Schooler strain). In kind it is functional. As to conditions: read-out: ID50 (the source's name). Summed up: as §1
For data set [3], the system named is Human alphaherpesvirus 1. Nature of the data set: Antiviral activity against Herpes simplex virus-1 (thymidine kinase deficient strains isolated as BVaraU resistant mutants of HSV-1 (KOS)). The data set is classed as functional. As to conditions: read-out: ID50 (the source's name). Summed up:
as §1

Data set [4] has as its system Human alphaherpesvirus 3. In words: Antiviral activity against Varicella zoster virus (Ellen strain). As to conditions: read-out: ID50 (the source's name). The data set is classed as functional. In short, it runs like this:
as §1

A further data set has as its system Human alphaherpesvirus 2. In words: Antiviral activity against Herpes simplex virus-2 (thymidine kinase deficient strains isolated as BVaraU resistant mutants of HSV-1 (KOS)). As to conditions: read-out: ID50 (the source's name). In kind it is functional.
The subject of a further data set is WI-38. In words: Tested for growth inhibition against WI-38 cells. In kind it is functional. The settings on record: Homo sapiens, read-out: ID50 (the source's name). Summed up: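 WI-38 cells seeded at 1.2 × 10^6 per well, incubated overnight at 37 °C, then refed with growth medium (EMEM, 10% FBS) holding serial drug dilutions or none, for 3 more days at 37 °C. Quadruplicate cultures per concentration trypsinized and counted daily for viable cells by trypan blue exclusion.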

The next data set deals with Vaccinia virus. Nature of the data set: Antiviral activity against vaccinia virus (CL strain). The data set is classed as functional. The settings on record: Orthopoxvirus vaccinia; read-out: ID50 (the source's name).
In data set [5] the test system is Mus musculus. In words: Protective dose against Herpes simplex virus type type -1 infection in mice at 200 mg/kg. In kind it is functional. The settings on record: read-out: PD50. In short, it runs like this:
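Female Swiss-Webster mice (20–23 g), 10 per group, infected intraperitoneally with 10^3 PFU HSV-1 strain Schooler (Vero freeze-thaw extract) in 0.3% BSA-PBS. Subcutaneous dosing in PBS twice daily from 1 h postinfection for 5 days, 12.5–200 mg/kg/day. Survival scored over 21 days; PD50 from survival by probit analysis.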

Data set [6] has as its system Mus musculus. Nature of the data set: Protective dose against Herpes simplex virus type type -2 infection in mice at 200 mg/kg. In kind it is functional. The settings on record: read-out: PD50. Summed up:
(§2)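 Female Swiss-Webster mice (20–23 g), 10 per group, infected intraperitoneally with 10^6 PFU HSV-2 strain Curtis (Vero freeze-thaw extract) in 0.3% BSA-PBS. Drug given subcutaneously in PBS twice daily from 1 h postinfection for 5 days, doses 12.5–200 mg/kg/day. Survival followed 21 days; PD50 by probit analysis; mean day of death by Student's t-test versus placebo.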

The test system of data set [7] is Mus musculus. Nature of the data set: Number of survivors against Herpes simplex virus type-2 infection in mice at 25 mg/kg/day. In kind it is functional. Summed up:
(§3)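 Female Swiss-Webster mice (20–23 g, 10 per group) were infected ip with 10^6 PFU HSV-2 Curtis in 0.3% BSA-PBS. Dosing was sc twice daily in PBS from 1 h postinfection for 5 days. Survival was recorded over 21 days. Mean day of death was computed for dead mice and compared with placebo-treated infected controls by Student's t-test.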

Data set [8] relates to Mus musculus. In words: Number of survivors against Herpes simplex virus type-2 infection in mice at 50 mg/kg/day. In kind it is functional. In short, it runs like this: as §2
Data set [9] deals with Mus musculus. In words: Number of survivors against Herpes simplex virus type-1 infection in mice at 100 mg/kg/day. The data set is classed as functional. Summed up: (§4)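 Female Swiss-Webster mice (20–23 g, 10 per group) were infected ip with 10^3 PFU HSV-1 Schooler in 0.3% BSA-PBS. Drug was given sc twice daily in PBS, starting 1 h postinfection, for 5 days. Survival was followed for 21 days. Mean day of death of dead animals was compared with placebo-treated infected controls by Student's t-test.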

The test system of data set [10] is Mus musculus. Nature of the data set: Number of survivors against Herpes simplex virus type-1 infection in mice at 12.5 mg/kg/day. In kind it is functional. Summed up: as §4
Data set [11] deals with Mus musculus. In words: Number of survivors against Herpes simplex virus type-1 infection in mice at 200 mg/kg/day. In kind it is functional. Summed up: as §4
Data set [12] deals with Mus musculus. In words: Number of survivors against Herpes simplex virus type-1 infection in mice at 25 mg/kg/day. In kind it is functional. In short, it runs like this: as §4
The subject of data set [13] is Mus musculus. Nature of the data set: Number of survivors against Herpes simplex virus type-1 infection in mice at 50 mg/kg/day. In kind it is functional. Summed up:
as §4

For data set [14], the system named is Mus musculus. Nature of the data set: Number of survivors against Herpes simplex virus type-2 infection in mice at 100 mg/kg/day. The data set is classed as functional. In short, it runs like this: as §3
For data set [15], the system named is Mus musculus. In words: Number of survivors against Herpes simplex virus type-2 infection in mice at 12.5 mg/kg/day. In kind it is functional. In short, it runs like this: as §3
Data set [16] deals with Mus musculus. Nature of the data set: Number of survivors against Herpes simplex virus type-2 infection in mice at 150 mg/kg/day. In kind it is functional. Summed up: as §3
Data set [17] concerns Mus musculus. Nature of the data set: Number of survivors against Herpes simplex virus type-2 infection in mice at 200 mg/kg/day. In kind it is functional. In short, it runs like this:
as §3

For data set [18], the system named is Mus musculus. In words: Day of death in lethal test against herpes simplex virus type-1 at 100 mg/kg/day (mean day of death +/-SD). The data set is classed as ADME, organism-based. The settings on record: in vivo. In short, it runs like this: as §4
Data set [19] deals with Mus musculus. Nature of the data set: Day of death in lethal test against herpes simplex virus type-1 at 12.5 mg/kg/day (mean day of death +/-SD). In kind it is ADME, organism-based. As to conditions: in vivo. In short, it runs like this: as §4
Data set [20] concerns Mus musculus. In words: Day of death in lethal test against herpes simplex virus type-1 at 200 mg/kg/day (mean day of death +/-SD). In kind it is ADME, organism-based. As to conditions: in vivo. Summed up:
as §4

Data set [21] concerns Mus musculus. In words: Day of death in lethal test against herpes simplex virus type-1 at 25 mg/kg/day (mean day of death +/-SD). In kind it is ADME, organism-based. As to conditions: in vivo. In short, it runs like this: as §4
Data set [22] concerns Mus musculus. Nature of the data set: Day of death in lethal test against herpes simplex virus type-1 at 50 mg/kg/day (mean day of death +/-SD). The data set is classed as ADME, organism-based. The settings on record: in vivo. Summed up: as §4
Data set [23] has as its system Mus musculus. In words: Day of death in lethal test against herpes simplex virus type-2 at 100 mg/kg/day (mean day of death +/-SD). In kind it is ADME, organism-based. The settings on record: in vivo. Summed up: as §3
Data set [24] deals with Mus musculus. Nature of the data set: Day of death in lethal test against herpes simplex virus type-2 at 12.5 mg/kg/day (mean day of death +/-SD). The data set is classed as ADME, organism-based. As to conditions: in vivo. Summed up: as §3
Data set [25] deals with Mus musculus. In words: Day of death in lethal test against herpes simplex virus type-2 at 200 mg/kg/day (mean day of death +/-SD). The data set is classed as ADME, organism-based. The settings on record: in vivo. Summed up: as §3
Data set [26] concerns Cercopithecine alphaherpesvirus 9. In words: Antiviral activity against Simina varicella virus (G815 strain). As to conditions: read-out: ID50 (the source's name). In kind it is functional. In short, it runs like this: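 Simian varicella virus G815 was grown from infected Vero cells and assayed by plaque reduction on Vero monolayers. Virus was adsorbed 1–2 h, then overlaid with EMEM (1% carboxymethyl cellulose, 2.5% FBS) containing duplicate drug dilutions. Staining was after 4–6 days at 37 °C. ID50 was the concentration giving 50% plaque reduction versus virus controls.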

For data set [27], the system named is Human alphaherpesvirus 3. Nature of the data set: Antiviral activity against Varicella zoster virus (Kanno-Kohmura thymidine kinase deficient strain). In kind it is functional. As to conditions: read-out: ID50 (the source's name). In short, it runs like this: as §1
For data set [28], the system named is Human alphaherpesvirus 3. In words: Antiviral activity against Varicella zoster virus (Ito strain). The settings on record: read-out: ID50 (the source's name). In kind it is functional. In short, it runs like this:
as §1

In data set [29] the test system is Human alphaherpesvirus 3. In words: Antiviral activity against Varicella zoster virus (Oka strain). The data set is classed as functional. The settings on record: read-out: ID50 (the source's name). In short, it runs like this:
as §1

Data set [30] relates to Human alphaherpesvirus 3. Nature of the data set: Antiviral activity against Varicella zoster virus (ppIIa strain). The data set is classed as functional. As to conditions: read-out: ID50 (the source's name). In short, it runs like this: as §1
Data set [31] concerns Human alphaherpesvirus 3. Nature of the data set: Antiviral activity against Varicella zoster virus (9021 strain). In kind it is functional. The settings on record: read-out: ID50 (the source's name). In short, it runs like this:
as §1

Data set [32] has as its system Mus musculus. Nature of the data set: Day of death in lethal test against herpes simplex virus type-2 at 150 mg/kg/day (mean day of death +/-SD). The settings on record: in vivo. The data set is classed as ADME, organism-based. In short, it runs like this:
as §3

For data set [33], the system named is Mus musculus. Nature of the data set: Number of survivors against Herpes simplex virus type-1 infection in mice at 150 mg/kg/day. In kind it is functional. In short, it runs like this: as §4

As to `Cc1cn([C@@H]2CO[C@H](CO)[C@H]2CO)c(=O)[nH]c1=O`, the IC50 with Human betaherpesvirus 5 was above 400 µM; in data set [1], 8 µM; in the data set with Human alphaherpesvirus 1 [2], 4 µM; in the data set on Human alphaherpesvirus 1 [3], above 400 µM; in the data set with Human alphaherpesvirus 3 [4], 20 µM.

With `Nc1ncnc2c1ncn2[C@@H]1CO[C@H](CO)[C@H]1CO`, the IC50 in the data set with Human betaherpesvirus 5 turned out to be 4 µM; in the data set with Human alphaherpesvirus 2, 4 µM; in data set [1] it was 4 µM; in the data set on Human alphaherpesvirus 1 [2], 8 µM; in the data set with Human alphaherpesvirus 1 [3], 8 µM; in the data set with WI-38 it was 90 µM. The IC50 in the data set on Vaccinia virus amounted to 20 µM; with Human alphaherpesvirus 3 [4], 4 µM.

As for `Nc1nc2c(ncn2COCCO)c(=O)[nH]1` [ACYCLOVIR], the IC50 is 40 µM in the data set on Human betaherpesvirus 5; above 440 µM in the data set on Human alphaherpesvirus 2; 2 µM in data set [1]; 0.9 µM in the data set with Human alphaherpesvirus 1 [2]; above 440 µM in the data set with Human alphaherpesvirus 1 [3]; 100 µM in data set [26]. Further, the IC50 in the data set on Human alphaherpesvirus 3 [27] was 100 µM; in the data set with WI-38, above 800 µM; in the data set with Human alphaherpesvirus 3 [4], 4 µM; in the data set on Human alphaherpesvirus 3 [28], 2 µM; in the data set with Human alphaherpesvirus 3 [29], 4 µM; in the data set on Human alphaherpesvirus 3 [30], 4 µM. In addition, in the data set on Human alphaherpesvirus 3 [31], the IC50 was found to be 2 µM. For the same compound, the ED50 with Mus musculus [5] and in the data set on Mus musculus [6] was above 200 mg/kg/day throughout. Further, the Survivors with Mus musculus [7] is 0; in the data set on Mus musculus [8], 1; in the data set with Mus musculus [9] it was 2; in the data set on Mus musculus [10] it was 0; in the data set on Mus musculus [11], 2; in the data set with Mus musculus [12], 3. The Survivors in the data set with Mus musculus [13] is 1; in the data set on Mus musculus [14], 2; in the data set on Mus musculus [15] it was 0; with Mus musculus [16] it was 4; with Mus musculus [17] it was 5; in the data set with Mus musculus [33], 2. For the same compound, the “Mean day of death” value turned out to be 9.3 in the data set with Mus musculus [18]; 8.3 in the data set on Mus musculus [19]; 14 in the data set with Mus musculus [20]; 7.8 in the data set on Mus musculus [21]; 9 with Mus musculus [22]; 13.5 in the data set on Mus musculus [23]. In addition, the “Mean day of death” value in the data set on Mus musculus [24] amounted to 10; with Mus musculus [25] it was 13; in the data set on Mus musculus [32], 13.
